Test results as given in ChEMBL document CHEMBL4351005, “Human constitutive androstane receptor agonist DL5016: A novel sensitizer for cyclophosphamide-based chemotherapies” (Eur J Med Chem, 2019).
Values after ≈ are worked out from the molar mass of the structure shown.

Key:
[1] = target: T1, Nuclear receptor subfamily 1 group I member 3 (Homo sapiens, UniProt Q14994); assay: Ratio of Emax to EC50 for human constitutive androstane receptor expressed in HepG2 cells co-expressing CYP2B6
T1 sequence (Q14994 whole entry): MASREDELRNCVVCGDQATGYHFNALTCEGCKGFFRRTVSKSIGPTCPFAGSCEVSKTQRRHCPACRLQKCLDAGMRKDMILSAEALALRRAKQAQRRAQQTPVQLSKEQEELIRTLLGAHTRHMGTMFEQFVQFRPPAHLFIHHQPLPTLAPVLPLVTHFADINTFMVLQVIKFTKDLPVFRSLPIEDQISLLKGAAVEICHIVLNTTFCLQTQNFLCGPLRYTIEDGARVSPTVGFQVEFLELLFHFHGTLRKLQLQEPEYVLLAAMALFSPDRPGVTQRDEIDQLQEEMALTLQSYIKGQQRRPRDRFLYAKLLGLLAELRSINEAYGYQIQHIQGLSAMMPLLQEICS

[2] = target: T1, Nuclear receptor subfamily 1 group I member 3; assay: Agonist activity at human constitutive androstane receptor expressed in HepG2 cells co-expressing CYP2B6 incubated for 23 hrs by One-Glo luciferase reporter gene assay; type: cell-based
How it was run: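 HepG2-CYP2B6-hCAR stable reporter cells, 2,500/well, attached 5 h at 37 °C/5% CO₂. Compounds in DMSO, 16 final concentrations from 6.41 pM to 92 μM (1:3 steps), with PK11195 at 0.75 μM final; final DMSO 0.46%. After 23 h, viability read by CellTiter-Fluor (ex 405/em 540 nm), then ONE-Glo luminescence (30 min, RT) in RLU.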

[3] = target: T1, Nuclear receptor subfamily 1 group I member 3; assay: Agonist activity at human constitutive androstane receptor expressed in HepG2 cells co-expressing CYP2B6 at 1 uM incubated for 23 hrs by One-Glo luciferase reporter gene assay; type: cell-based; details: hepg2, 23 h
[4] = target: T2, Nuclear receptor subfamily 1 group I member 2 (Homo sapiens, UniProt O75469); assay: Agonist activity at human PXR expressed in HepG2 cells co-expressing CYP2B6 at 1 uM incubated for 23 hrs by One-Glo luciferase reporter gene assay; type: cell-based; details: hepg2, 23 h
T2 sequence (O75469 whole entry): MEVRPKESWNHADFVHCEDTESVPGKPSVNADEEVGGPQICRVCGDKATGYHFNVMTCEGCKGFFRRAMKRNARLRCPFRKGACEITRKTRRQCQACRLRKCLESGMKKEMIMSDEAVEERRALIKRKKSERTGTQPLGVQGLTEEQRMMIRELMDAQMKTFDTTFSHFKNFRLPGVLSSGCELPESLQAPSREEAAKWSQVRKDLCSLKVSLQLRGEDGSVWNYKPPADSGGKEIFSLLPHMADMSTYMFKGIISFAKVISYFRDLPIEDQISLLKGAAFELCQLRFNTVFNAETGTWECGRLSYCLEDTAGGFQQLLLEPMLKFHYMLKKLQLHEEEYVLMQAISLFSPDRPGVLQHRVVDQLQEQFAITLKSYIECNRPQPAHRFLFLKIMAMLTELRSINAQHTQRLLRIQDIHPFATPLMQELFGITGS

[5] = target: T1, Nuclear receptor subfamily 1 group I member 3; assay: Induction of constitutive androstane receptor in human primary hepatocytes assessed as upregulation of CYP3A4 protein expression measured after 72 hrs by Western blot analysis; type: cell-based
How it was run: (§1)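 Hepatocytes from donors #131 and #133, dosed 36 h after seeding at 0.1, 0.5 and 1 μM (0.1% DMSO vehicle) for 72 h. Homogenate proteins run on 4–12% SDS-PAGE and immunoblotted: anti-CYP2B6 1:200, anti-CYP3A4 1:5000, β-actin 1:50,000 loading control. HRP secondaries, ECL detection.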

[6] = target: T1, Nuclear receptor subfamily 1 group I member 3; assay: Induction of constitutive - androstane receptor in human primary hepatocytes assessed as upregulation of CYP2B6 mRNA expression measured after 24 hrs by RT-PCR analysis; type: cell-based
How it was run: (§2)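 Primary human hepatocytes (donors HL-#131 and #133), viability >90%, 0.75×10⁶ cells/well, Matrigel overlay 0.25 mg/mL. Dosed 36 h post-seeding at 0.1, 0.5 and 1 μM (vehicle 0.1% DMSO; rifampin 10 μM reference) for 24 h. RT-PCR fold over control = 2^ΔΔCt versus GAPDH; mean ± SD, three independent experiments.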

[7] = target: T1, Nuclear receptor subfamily 1 group I member 3; assay: Induction of adenoviral enhanced yellow fluorescent protein tagged constitutive androstane receptor translocation from cytoplasm to nucleus in human primary hepatocytes at 1 uM measured after 8 hrs by DAPI staining based fluorescent microscopic analysis; type: cell-based
How it was run: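 Hepatocytes (60,000/well, collagen plates) infected overnight with Ad/EYFP-hCAR (3 μL/mL), then treated 8 h at 1 μM; controls 0.1% DMSO, phenobarbital 1 mM. Cells PFA-fixed and DAPI-stained; five images per well. Translocation % = cells with ≥50% nuclear overlap with EYFP-hCAR ÷ EYFP-positive cells; mean ± SD of five images.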

[8] = Lipophilicity, logP of compound; type: physicochemical; details: octanol/water
[9] = target: T1, Nuclear receptor subfamily 1 group I member 3; assay: Induction of constitutive - androstane receptor in human primary hepatocytes assessed as upregulation of CYP2B6 protein expression measured after 72 hrs by Western blot analysis; type: cell-based
How it was run: as §1

[10] = target: T1, Nuclear receptor subfamily 1 group I member 3; assay: Induction of constitutive androstane receptor in human primary hepatocytes assessed as upregulation of CYP3A4 mRNA expression measured after 24 hrs by RT-PCR analysis; type: cell-based
How it was run: as §2

[11] = target: T1, Nuclear receptor subfamily 1 group I member 3; assay: Induction of constitutive - androstane receptor in human primary hepatocytes assessed as upregulation of CYP3A4 mRNA expression at 0.5 to 5 uM after 24 hrs by RT-PCR analysis; type: cell-based
[12] = target: T1, Nuclear receptor subfamily 1 group I member 3; assay: Induction of constitutive - androstane receptor in human primary hepatocytes assessed as upregulation of CYP2B6 mRNA expression at 0.5 to 5 uM after 24 hrs by RT-PCR analysis; type: cell-based
[13] = Stability of compound; type: physicochemical
[14] = Aqueous solubility of the compound in phosphate buffer at pH 7.4 measured after 6 hrs by reverse phase HPLC analysis; type: physicochemical; details: pH 7.4, 6 h
How it was run: (§3)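 6 mg solid in 1 mL water or PBS (pH 7.4), shaken 6 h at 25 °C, centrifuged, and the supernatant filtered. Filtrate quantified by C18 reverse-phase HPLC: water-acetonitrile-triethylamine 30:70:0.01, 1 mL/min, UV 312 nm. Standard curve from solutions of known concentration.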

SUD4 [15] = assay: Potentiation of cyclophospamide/doxorubicin/vincristine/prednisone induced cytotoxicity against human SUDHL4 cells co-cultured with human primary hepatocytes assessed as reduction in cell viability after 24 hrs; type: functional, cell-based
How it was run: (§4)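 Hepatocytes pretreated 24 h with 1 μM test agent or 0.1% DMSO. 0.5×10⁶ SU-DHL-4 cells then added in membrane inserts (Williams' E). Co-cultures exposed with or without CHOP (5, 100, 500 μM; time course at 100 μM), plus or minus 1 μM agent. Viability by trypan blue exclusion at 24 h or set times, as % of vehicle; three independent measurements.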

[16] = Aqueous solubility of compound measured after 6 hrs by reverse phase HPLC analysis; type: physicochemical; details: water
How it was run: as §3

SUD4 [17] = assay: Antiproliferative activity against human SUDHL4 cells co-cultured with human primary hepatocytes assessed as reduction in cell viability at 1 uM after 24 hrs; type: cell-based; details: sud4, 24 h
How it was run: as §4

SUD4 [18] = assay: Potentiation of cyclophospamide/doxorubicin/vincristine/prednisone induced cytotoxicity against human SUDHL4 cells co-cultured with human primary hepatocytes assessed as reduction in cell viability at 1 uM; type: functional, cell-based; details: TDE = time-dependent effect
How it was run: as §4

Structure (SMILES)	Ratio [1]	EC50 [2]	Activity [3]	also measured
Clc1ccc(-c2nc3sccn3c2CNC2Cc3ccccc3C2)cc1	7.4 µM⁻¹	460 nM	Active	Activity [4]: Active
CCc1nc2sccn2c1CNCCc1ccc(Cl)c(Cl)c1	0.37	8700 nM	–	–
Clc1ccc(-c2nc3sccn3c2/C=N/OCc2ccc(Cl)c(Cl)c2)cc1	–	–	Active	Activity [5]: Active; Activity [6]: Dose-dependent effect; Activity [7]: Active; logP [8]: 7.26; Activity [9]: Dose-dependent effect; Activity [10]: Active; Activity [4]: Active
Clc1ccc(-c2nc3sccn3c2CNCCc2c[nH]c3ccccc23)cc1	1.4 µM⁻¹	2700 nM	–	–
Clc1ccc(-c2nc3sccn3c2CNCc2ccccc2)cc1	0.42 µM⁻¹	9200 nM	–	–
Clc1ccc(-c2nc3sccn3c2CNCCc2ccc(Br)cc2)cc1	1.1 µM⁻¹	3200 nM	–	–
c1ccc(CCNCc2c(-c3ccc4ccccc4c3)nc3sccn23)cc1	1.9 µM⁻¹	1900 nM	Active	–
Clc1ccc(-c2nc3sccn3c2CNc2ccc3ccccc3c2)cc1	0.22 µM⁻¹	63000 nM	–	–
Fc1ccc(CCNCc2c(-c3ccc(Cl)cc3)nc3sccn23)cc1	1.4 µM⁻¹	2100 nM	–	–
Clc1ccc(-c2nc3sccn3c2/C=N/CCc2ccc(Cl)c(Cl)c2)cc1	0.13 µM⁻¹	54000 nM	–	Activity [11]: Not Active; Activity [12]: Not Active
c1ccc2c(c1)CC(NCc1c(-c3ccc4ccccc4c3)nc3sccn13)C2	2.4 µM⁻¹	1600 nM	Active	Activity [4]: Active
Clc1ccc(-c2nc3ncccn3c2CNCCc2ccc(Cl)c(Cl)c2)cc1	3 µM⁻¹	920 nM	–	–
Clc1ccc(-c2nc3occn3c2CNCCc2ccc(Cl)c(Cl)c2)cc1	2.3 µM⁻¹	1300 nM	–	–
Oc1ccc(CCNCc2c(-c3ccc(Cl)cc3)nc3sccn23)cc1	0.36 µM⁻¹	10000 nM	–	–
c1ccc2c(c1)CC(NCc1c(-c3ccc4ccccc4c3)nc3occn13)C2	7.4 µM⁻¹	660 nM	–	Stability [13]: Stable; Activity [5]: Dose-dependent effect; Activity [6]: Dose-dependent effect; Activity [7]: Active; solubility [14]: 17 µg/mL (≈ 44.8 µM); Activity (SUD4 [15]): Dose-dependent effect; solubility [16]: 18 µg/mL (≈ 47.4 µM); Activity (SUD4 [17]): Non-Toxic; logP [8]: 4.62; Activity (SUD4 [18]): Tde; Activity [9]: Dose-dependent effect; Activity [10]: Active
O=C(NCCc1ccc(Cl)c(Cl)c1)c1c(-c2ccc(Cl)cc2)nc2sccn12	2.4 µM⁻¹	1100 nM	–	–
Clc1ccc(-c2nc3sccn3c2CNCCc2ccccc2)cc1	3.9 µM⁻¹	740 nM	Active	Activity [4]: Active

Continued, in another order:

Ratio [1]	EC50 [2]	Activity [3]	Structure (SMILES)	also measured
12 µM⁻¹	240 nM	Active	Clc1ccc(CCNCc2c(-c3ccccc3)nc3sccn23)cc1Cl	–
4.3 µM⁻¹	670 nM	–	COc1ccc(-c2nc3sccn3c2CNCCc2ccc(Cl)c(Cl)c2)cc1	–
1.9 µM⁻¹	1500 nM	–	N#Cc1ccc(-c2nc3sccn3c2CNCCc2ccc(Cl)c(Cl)c2)cc1	–
1.4 µM⁻¹	2200 nM	–	Cc1cn2c(CNCCc3ccc(Cl)c(Cl)c3)c(-c3ccc(Cl)cc3)nc2s1	–
1.1 µM⁻¹	2800 nM	–	Clc1ccc(-c2nc3sccn3c2CNCCc2cccc(Cl)c2)cc1	–
1.7 µM⁻¹	2100 nM	–	FC(F)(F)c1ccc(-c2nc3sccn3c2CNCCc2ccc(Cl)c(Cl)c2)cc1	–
2.4 µM⁻¹	1500 nM	Active	Clc1ccc(CCNCc2c(-c3ccc4ccccc4c3)nc3sccn23)cc1Cl	Activity [4]: Active
4.6 µM⁻¹	560 nM	–	Clc1ccc(CCNCc2c(-c3ccc(Br)cc3)nc3sccn23)cc1Cl	–
3.4 µM⁻¹	930 nM	–	Clc1cccc(-c2nc3sccn3c2CNCCc2ccc(Cl)c(Cl)c2)c1	–
6.1 µM⁻¹	440 nM	–	Cc1ccc(-c2nc3sccn3c2CNCCc2ccc(Cl)c(Cl)c2)cc1	–
0.74 µM⁻¹	10000 nM	–	CC(C)(C)c1ccc(-c2nc3sccn3c2CNCCc2ccc(Cl)c(Cl)c2)cc1	–
7 µM⁻¹	400 nM	Active	Clc1ccc(-c2nc3sccn3c2CNCCc2ccc(Cl)c(Cl)c2)cc1	Activity [4]: Active
18 µM⁻¹	150 nM	Active	Fc1ccc(-c2nc3sccn3c2CNCCc2ccc(Cl)c(Cl)c2)cc1	–
13 µM⁻¹	190 nM	Active	Clc1ccc(-c2nc3sccn3c2COCCc2ccc(Cl)c(Cl)c2)cc1	Activity [4]: Active
2.1 µM⁻¹	1100 nM	–	CN(CCc1ccc(Cl)c(Cl)c1)Cc1c(-c2ccc(Cl)cc2)nc2sccn12	–
4.3 µM⁻¹	650 nM	Active	Clc1ccc(CCNCc2c(-c3ccc(Cl)cc3)nc3sccn23)cc1	Activity [4]: Active
